How the values were obtained:
HepG2.A64 cells = test: Cell proliferation; type: cell-based, human; details: HepG2.A64, CCK-8, 96 h
How it was run: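 HepG2-derived cells carrying ETV-resistant HBV, kept in DMEM with 10% FBS, penicillin-streptomycin and 300 µg/ml geneticin at 37°C, 5% CO2. Seeded at 3×10^3 cells/well; after 24 h, drug dilution series in conditioned medium were added and renewed every other day for 4 days. CCK-8 was added, then 1~4 h incubation and absorbance at 450 nm. Five replicates, three independent experiments; IC50 calculated.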

MRP4 (HepG2.A64 cells) = target: T1, MRP4 (HepG2.A64 cells) (Homo sapiens, UniProt O15439); type: in vitro ADME; details: HepG2.A64, drug 4 days, 5 µM MK571 4 h, LCMS
T1 sequence (O15439 1-1325): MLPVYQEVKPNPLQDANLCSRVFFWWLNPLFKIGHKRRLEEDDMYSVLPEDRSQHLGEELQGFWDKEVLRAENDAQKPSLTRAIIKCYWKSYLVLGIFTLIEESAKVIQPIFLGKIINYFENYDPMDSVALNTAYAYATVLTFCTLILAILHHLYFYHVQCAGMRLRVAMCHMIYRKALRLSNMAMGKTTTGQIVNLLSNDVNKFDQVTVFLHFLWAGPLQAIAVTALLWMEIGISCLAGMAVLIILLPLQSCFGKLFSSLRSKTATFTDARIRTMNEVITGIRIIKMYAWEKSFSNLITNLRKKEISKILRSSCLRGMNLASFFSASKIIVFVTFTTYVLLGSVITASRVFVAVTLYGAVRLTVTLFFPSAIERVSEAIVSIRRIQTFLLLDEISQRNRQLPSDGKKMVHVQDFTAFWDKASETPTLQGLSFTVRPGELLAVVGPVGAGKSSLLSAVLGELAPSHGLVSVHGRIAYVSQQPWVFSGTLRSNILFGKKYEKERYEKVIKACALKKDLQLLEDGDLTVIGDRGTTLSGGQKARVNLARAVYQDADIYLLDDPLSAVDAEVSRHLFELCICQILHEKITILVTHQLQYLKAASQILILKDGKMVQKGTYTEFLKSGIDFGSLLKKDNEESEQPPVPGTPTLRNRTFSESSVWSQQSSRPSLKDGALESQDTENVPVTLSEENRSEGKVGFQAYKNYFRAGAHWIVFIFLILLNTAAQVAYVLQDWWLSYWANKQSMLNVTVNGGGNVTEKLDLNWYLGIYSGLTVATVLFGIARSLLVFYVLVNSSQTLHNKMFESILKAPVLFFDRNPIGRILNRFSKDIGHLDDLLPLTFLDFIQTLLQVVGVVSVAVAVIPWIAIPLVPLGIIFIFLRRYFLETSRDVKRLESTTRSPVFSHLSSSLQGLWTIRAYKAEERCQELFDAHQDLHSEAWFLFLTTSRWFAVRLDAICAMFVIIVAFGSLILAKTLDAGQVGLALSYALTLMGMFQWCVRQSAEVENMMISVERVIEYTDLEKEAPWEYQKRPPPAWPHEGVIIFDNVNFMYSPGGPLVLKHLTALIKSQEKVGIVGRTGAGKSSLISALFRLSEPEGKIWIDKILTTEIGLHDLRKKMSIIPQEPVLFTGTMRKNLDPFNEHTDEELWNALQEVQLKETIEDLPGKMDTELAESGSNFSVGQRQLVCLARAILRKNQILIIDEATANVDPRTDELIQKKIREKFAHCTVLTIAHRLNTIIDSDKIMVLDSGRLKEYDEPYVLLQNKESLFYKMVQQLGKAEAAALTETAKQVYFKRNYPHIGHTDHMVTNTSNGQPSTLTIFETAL

[1] = test system: wild-type HBV (HepG2.4D14 cells); test: Cell-based antiviral assay, supernatant HBV DNA by qPCR; details: Hepatitis B virus, 96 h, read-out: EC50 against HBV
MRP4 (HepG2.4D14 cells) = target: T2, MRP4 (HepG2.4D14 cells) (Homo sapiens, UniProt O15439); type: in vitro ADME; details: HepG2.4D14, drug 4 days, 5 µM MK571 48 h, LCMS
T2 sequence (O15439 1-1325): T1 sequence (O15439 1-1325)

[2] = test system: ETV-resistant HBV (HepG2.A64 cells); test: Cell-based antiviral assay, supernatant HBV DNA by qPCR; design: species or system hepatitis B virus; details: for EC50: Hepatitis B virus, HepG2.A64, 96 h, read-out: EC50 against HBV

Row | SMILES | Doses at which apparent cytotoxicity was observed (HepG2.A64 cells) | Extracellular concentration in presence of MK571 vs control (absence of MK571) (MRP4 (HepG2.A64 cells)) | EC50 [1] [µM] | Extracellular concentration in presence of MK571 vs control (absence of MK571) (MRP4 (HepG2.4D14 cells)) | EC50 [2] [µM] | Intracellular accumulation in presence of MK571 vs control (absence of MK571) (MRP4 (HepG2.A64 cells)) | Intracellular accumulation in presence of MK571 vs control (absence of MK571) (MRP4 (HepG2.4D14 cells)) | Fold resistance (mutant EC50 to wild-type EC50) ([2]; HepG2.A64 vs HepG2.4D14) [fold]
1 | C=C1[C@H](CO)[C@@H](O)C[C@@H]1n1cnc2c(=O)[nH]c(N)nc21 [ETV, entecavir] | above 10 µM | slightly reduced | 0.13 ± 0.02 | slightly reduced | 6.28 ± 0.07 | – | – | –
2 | Nc1ccn([C@@H]2CS[C@H](CO)O2)c(=O)n1 [LAM, lamivudine] | above 10 µM | slightly reduced | 4.14 ± 0.03 | slightly reduced | 5.94 ± 0.2 | – | – | –
3 | CN(C)C(=O)CCSC(SCCC(=O)O)c1cccc(/C=C/c2ccc3ccc(Cl)cc3n2)c1 (stereo not shown) [MK571, 3-([(3-(2-[7-chloro-2-quinolinyl]ethyl)phenyl]-[(3-dimethylamino-3-oxoporphyl)-thio)-methyl]-thio) propanoic acid] | above 10 µM | – | – | – | – | – | – | –
4 | C[C@H](Cn1cnc2c(N)ncnc21)OCP(=O)(O)O [TFV, tenofovir] | above 10 µM | slightly reduced | 3.24 ± 0.01 | slightly reduced | 11.43 ± 0.09 | markedly increased | markedly increased | 3.5
